In one data set the test system is SW480. Kind of data set: Phototoxicity against human SW480 cells assessed as reduction in cell viability preincubated for 3 hrs followed by 54 J/cm2 light irradiation and measured after 24 hrs by MTT assay. It is filed as functional, cell-based. The conditions noted are these: SW480, light or radiation study. In outline: (§1)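 PS formulated in PBS containing Cremophor EL/1,2-propanediol (10:3, v:v) after THF removal, filtered, with concentration confirmed by UV-Vis. Cells were grown in DMEM with 10% FBS and seeded at 3×10^3 per well overnight. They were incubated with PS for 3 h, irradiated at λ > 590 nm, kept 24 h at 37 °C, then given MTT (0.5 mg/mL, 4 h) with DMSO solubilization and A490 read-out.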
(In general: Formazan colour is commonly taken as a measure of viable cells.)

Data set [1] concerns HeLa. In words: Phototoxicity against human HeLa cells assessed as reduction in cell viability preincubated for 3 hrs followed by 54 J/cm2 light irradiation and measured after 24 hrs by MTT assay. The data set is classed as functional, cell-based. The note with it: light or radiation study. The procedure, abridged:
as §1

Data set [2] is described as follows: Photostability of the compound in PBS containing 1% Cremophor EL/1,2-propanediol (10:3, v:v) system assessed as compound degradation irradiated with 90 mW/cm2 light. It is filed as physicochemical. The note with it: buffer.
Data set [3] is described as follows: Emission property of the compound in chloroform assessed as maximum emission wavelength by fluorescence spectrophotometric method. The data set is classed as physicochemical. The procedure, abridged: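 Fluorescence spectrum recorded in chloroform by fluorescence spectrophotometer at room temperature.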
Data set [4] can be described thus: Absorption property of the compound in acetonitrile assessed as absorption coefficient by UV-visible spectrophotometric method. The data set is classed as physicochemical. The procedure, abridged:
(§2)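 Electronic absorption spectra recorded by UV-visible spectrophotometry at room temperature. Solvents were chloroform, isopropanol, acetonitrile, DMF, and PBS buffer containing 1% Cremophor EL/1,2-propanediol (10:3, v:v). Chloroform data were referenced to the non-halogenated parent dye.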

Data set [5] can be described thus: Absorption property of the compound in chloroform assessed as hypsochromic shift by measuring maximum absorption wavelength by UV-visible spectrophotometric method. It is filed as physicochemical. In outline:
as §2

Data set [6] in a line: Stability of the compound in PBS containing 1% Cremophor EL/1,2-propanediol (10:3, v:v) system assessed as compound degradation under dark condition. The conditions noted are these: buffer. It is filed as physicochemical.
The nature of data set [7]: Induction of singlet oxygen generation in N,N-dimethylformamide assessed as relative rate of DPBF degradation to MB at 1 uM irradiated with 90 mW/cm2 halogen light. The data set is classed as functional. The procedure, abridged: (§3)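 Singlet oxygen generation measured with 1,3-diphenylisobenzofuran (DPBF) as scavenger. The decrease in DPBF absorbance at 411 nm was monitored over time during light irradiation, and the photodegradation rate was calculated.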

Data set [8] in a line: Stability of the compound in acetonitrile assessed as compound degradation under dark condition. It is filed as physicochemical.
Data set [9] in a line: Photostability of the compound in N,N-dimethylformamide assessed as compound degradation irradiated with 90 mW/cm2 light. It is filed as physicochemical.
Data set [10] can be described thus: Absorption property of the compound in PBS containing 1% Cremophor EL/1,2-propanediol (10:3, v:v) system assessed as absorption coefficient by UV-visible spectrophotometric method. It is filed as physicochemical. The conditions noted are these: buffer. The procedure, abridged: as §2
The nature of data set [11]: Photostability of the compound in acetonitrile assessed as compound degradation irradiated with 90 mW/cm2 light. It is filed as physicochemical.
Data set [12] is described as follows: Photostability of the compound in isopropanol assessed as compound degradation irradiated with 90 mW/cm2 light. It is filed as physicochemical.
The nature of data set [13]: Dark toxicity in human SW480 cells assessed as reduction in cell viability after 3 hrs by MTT assay. It is filed as cell-based.
Data set [14] in a line: Toxicity in human HeLa cells xenografted Balb/c nu/nu mouse assessed as body weight loss at 2 mg/kg, iv pretreated for 15 mins followed by 54 J/cm2 light irradiation for 10 mins and measured for 24 days. The data set is classed as organism-based. The note with it: in vivo, 0.25 h. The procedure, abridged:
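Female Balb/c nu/nu mice (18-22 g) carried subcutaneous HeLa cells (about 5×10^6, right back) and were treated on day 7 at a tumor volume of 80-100 mm³. Five mice per group received a tail-vein dose; saline controls were also irradiated. Fifteen minutes later the tumor was irradiated once with a 75 W halogen lamp (590 nm cut-on, 90 mW/cm², 10 min), without anaesthesia. Body weight was recorded every other day.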

Data set [15] can be described thus: Absorption property of the compound in chloroform assessed as absorption coefficient by UV-visible spectrophotometric method. It is filed as physicochemical. The procedure, abridged:
as §2

The next data set has as its system MCF7. In words: Phototoxicity against human MCF7 cells assessed as reduction in cell viability preincubated for 3 hrs followed by 54 J/cm2 light irradiation and measured after 24 hrs by MTT assay. The conditions noted are these: MCF7, light or radiation study. The data set is classed as functional, cell-based. In outline: as §1
A short description of data set [16]: Induction of singlet oxygen generation in isopropanol assessed as relative rate of DPBF degradation to MB at 1 uM irradiated with 90 mW/cm2 halogen light. The data set is classed as functional. In outline: as §3
Data set [17] relates to HeLa. Kind of data set: Antitumor activity against human HeLa cells xenografted in Balb/c nu/nu mouse assessed as tumor growth inhibition at 2 mg/kg, iv pretreated for 15 mins followed by 54 J/cm2 light irradiation for 10 mins and measured after 24 days. The data set is classed as functional, organism-based. In outline: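 Female Balb/c nu/nu mice with subcutaneous HeLa tumors (5×10^6 cells) reaching 80–100 mm³ on day 7 were randomized, n = 5 per group. Mice received 2 mg/kg by tail vein, or saline for controls. After 15 min the tumor was irradiated once with 54 J/cm² (75 W halogen lamp, >590 nm filter, 90 mW/cm², 10 min), unanaesthetized. Calipers every other day; V = 0.5×L×W²; body weight tracked.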
Background: In xenograft studies the graft and the host belong to different species.

Data set [18] in a line: Absorption property of the compound in N,N-dimethylformamide assessed as absorption coefficient by UV-visible spectrophotometric method. It is filed as physicochemical. The procedure, abridged:
as §2

Data set [19] in a line: Induction of singlet oxygen generation in PBS containing 1% Cremophor EL/1,2-propanediol (10:3, v:v) system assessed as relative rate of DPBF degradation to MB at 1 uM irradiated with 90 mW/cm2 halogen light. The data set is classed as functional. The procedure, abridged:
as §3

Data set [20] is described as follows: Dark toxicity in human MCF7 cells assessed as reduction in cell viability after 3 hrs by MTT assay. It is filed as cell-based.
Data set [21] can be described thus: Absorption property of the compound in isopropanol assessed as absorption coefficient by UV-visible spectrophotometric method. It is filed as physicochemical. In outline:
as §2

A short description of data set [22]: Dark toxicity in human HeLa cells assessed as reduction in cell viability after 3 hrs by MTT assay. The data set is classed as cell-based. In outline:
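Compound was formulated with Cremophor EL/1,2-propanediol in PBS, filtered, and its concentration confirmed by UV-Vis. HeLa cells in DMEM with 10% FBS at 37 °C, 5% CO2 were seeded at 3×10^3 cells/well and adhered overnight. Cells were exposed to graded concentrations for 3 h without light, incubated 24 h, then MTT 0.5 mg/mL for 4 h; formazan dissolved in DMSO, A490 read.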

Active and inactive are the calls of the source. No cut-off for these calls is given here.

In general, IC50 refers to the concentration that gives 50% inhibition. Take `COc1ccc(C2=[N+]3C(=Nc4c(-c5ccccc5)c(Br)c(-c5ccc(OC)cc5)n4[B-]3(F)F)C(c3ccccc3)=C2Br)cc1`: the IC50 is 160 nM with SW480, 130 nM in the data set on HeLa [1] and 150 nM with MCF7. The Stabilty result in data set [2] is recorded as “Stable”; in data set [6], “Unstable”; in [8], “Unstable”; in data set [9], “Unstable”; in data set [11], “Stable”; in data set [12], “Stable”. For the same molecule, the Activity was 720 nm in data set [3]; 59300 M⁻¹ cm⁻¹ in [4]; 679 nm in data set [5]; 34000 M⁻¹ cm⁻¹ in [10]; “Non-Toxic” in [14]; 77000 M⁻¹ cm⁻¹ in [15]. The Activity in [18] and in data set [21] was 59300 M⁻¹ cm⁻¹ throughout. The fold change (FC) in data set [7] was 0.36; in data set [16], 4.5; in [19], 1.9. The IC50 at 3 h in data set [13], in [20] and in data set [22] was over 50000 nM each time. The TGI result with HeLa [17] is “Active”.

Turning to `C=Cc1c(C)c2cc3nc(c(CC(=O)O)c4[nH]c(cc5nc(cc1[nH]2)C(C)=C5CC)c(C)c4C(=O)O)[C@@H](CCC(=O)O)[C@@H]3C` [CHLORIN E6], the half-inhibitory concentration (IC50) came to 3100 nM with SW480, 1920 nM in the data set with HeLa [1] and 3400 nM in the data set with MCF7. The IC50 at 3 h in data set [13], in [20] and in [22] was over 50000 nM in each case. The Activity result in [14] is “Toxic”. The TGI entry in the data set on HeLa [17] is “Active”.

Turning to `COc1ccc(C2=[N+]3C(=Nc4c(-c5ccccc5)c(I)c(-c5ccc(OC)cc5)n4[B-]3(F)F)C(c3ccccc3)=C2I)cc1`, the IC50 in the data set with SW480 is 1300 nM; in the data set with HeLa [1], 590 nM; with MCF7, 660 nM. Moreover, the Stabilty entry was “Stable” in [2]; “Unstable” in data set [6]; “Unstable” in data set [8]; “Unstable” in data set [9]; “Stable” in data set [11]; “Stable” in data set [12]. The Activity in data set [3] was found to be 723 nm; in data set [4], 59300 M⁻¹ cm⁻¹; in [5], 679 nm; in [10], 34000 M⁻¹ cm⁻¹; in [15], 74000 M⁻¹ cm⁻¹; in [18], 59300 M⁻¹ cm⁻¹. Besides, in [21], the Activity stood at 59300 M⁻¹ cm⁻¹. Further, the fold change (FC) in [7] came to 0.66; in data set [16] it was 7; in [19], 2.2. The IC50 at 3 h in data set [13], in data set [20] and in data set [22] was over 50000 nM each time.

(Values after ChEMBL document CHEMBL4725347, “Discovery of a Monoiodo Aza-BODIPY Near-Infrared Photosensitizer: in vitro and in vivo Evaluation for Photodynamic Therapy” (J Med Chem, 2020).)
